# Key:
# [1] = In vitro stability of hPTH; type: physicochemical
# Outline: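 Peptide (1.0 mg teriparatide acetate per mL in 50 mM Tris, pH 6.5, no SBTI) mixed 1:1 with enzyme-free Tris buffer and incubated at 37 °C with shaking. Samples were taken at 2, 5, 10, 15, 30 and 60 min and quenched with an equal volume of 0.5% TFA. A zero-time mix served as 100%. Peptide was measured by C18 HPLC-UV. Run in duplicate.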
# pepsin = details: ref Werle et al. (2006); cited from earlier work
# trypsin = details: ref Werle et al. (2006); cited from earlier work
# chymotrypsin = details: ref Werle et al. (2006); cited from earlier work
# aminopeptidase N = details: ref Werle et al. (2006); cited from earlier work
# elastase = details: ref Werle et al. (2006); cited from earlier work
# [2] = tested on: membrane-bound peptidases; details: ref Werle et al. (2006); cited from earlier work
# [3] = SBTI at the levels found in the tested formulations; ref Hernández-Ledesma and Hsieh, 2017; Burshtein et al. 2018b; cited from earlier work
# [4] = 50 mM Tris buffer without protease, pH 6.5
Compound,"remaining at 0.25 h, 0.5 mg/mL [1, 4] [%]","remaining at 0.5 h, 0.5 mg/mL [1, 4] [%]","remaining at 1 h, 0.5 mg/mL [1, 4] [%]","stability of hPTH(1–34) alone ([1]; no protease, no SBTI, 50 mM Tris buffer pH 6.5, 37 °C, HPLC-UV, n = 2)",degradation by GIT protease pepsin (pepsin),degradation by GIT protease trypsin (trypsin),degradation by GIT protease chymotrypsin (chymotrypsin),effect of aminopeptidase N on the degradation of hPTH(1–34) (aminopeptidase N),effect of elastase on the degradation of hPTH(1–34) (elastase),effect of membrane-bound peptidases on the degradation of hPTH(1–34) [2],tolerability in human trials [3]
"CC[C@H](C)[C@H](NC(=O)[C@H](CCC(=O)O)NC(=O)[C@H](CO)NC(=O)[C@@H](NC(=O)[C@@H](N)CO)C(C)C)C(=O)N[C@@H](CCC(N)=O)C(=O)N[C@@H](CC(C)C)C(=O)N[C@@H](CCSC)C(=O)N[C@@H](Cc1cnc[nH]1)C(=O)N[C@@H](CC(N)=O)C(=O)N[C@@H](CC(C)C)C(=O)NCC(=O)N[C@@H](CCCCN)C(=O)N[C@@H](Cc1cnc[nH]1)C(=O)N[C@@H](CC(C)C)C(=O)N[C@@H](CC(N)=O)C(=O)N[C@@H](CO)C(=O)N[C@@H](CCSC)C(=O)N[C@@H](CCC(=O)O)C(=O)N[C@@H](CCCN=C(N)N)C(=O)N[C@H](C(=O)N[C@@H](CCC(=O)O)C(=O)N[C@@H](Cc1c[nH]c2ccccc12)C(=O)N[C@@H](CC(C)C)C(=O)N[C@@H](CCCN=C(N)N)C(=O)N[C@@H](CCCCN)C(=O)N[C@@H](CCCCN)C(=O)N[C@@H](CC(C)C)C(=O)N[C@@H](CCC(N)=O)C(=O)N[C@@H](CC(=O)O)C(=O)N[C@H](C(=O)N[C@@H](Cc1cnc[nH]1)C(=O)N[C@@H](CC(N)=O)C(=O)N[C@@H](Cc1ccccc1)C(=O)O)C(C)C)C(C)C [hPTH(1–34), teriparatide]",100,100,100,stable for at least one hour,rapidly degraded,rapidly degraded,rapidly degraded,very limited effect,very limited effect,very limited effect,–
soybean trypsin inhibitor [SBTI],–,–,–,–,–,–,–,–,–,–,well tolerated
